pIC50, pKi: −log10 of the molar value. Calls of active or inactive are those of the source. No cut-off for these calls is given here.
These molecules were tested against Calcitonin gene-related peptide type 1 receptor (Homo sapiens) (UniProt Q16602) (assay: Antagonist activity at CGRP receptor in human SK-N-MC cells assessed as inhibition of […]-induced cAMP production).
Calcitonin gene-related peptide type 1 receptor (Homo sapiens), sequence (Q16602 whole entry): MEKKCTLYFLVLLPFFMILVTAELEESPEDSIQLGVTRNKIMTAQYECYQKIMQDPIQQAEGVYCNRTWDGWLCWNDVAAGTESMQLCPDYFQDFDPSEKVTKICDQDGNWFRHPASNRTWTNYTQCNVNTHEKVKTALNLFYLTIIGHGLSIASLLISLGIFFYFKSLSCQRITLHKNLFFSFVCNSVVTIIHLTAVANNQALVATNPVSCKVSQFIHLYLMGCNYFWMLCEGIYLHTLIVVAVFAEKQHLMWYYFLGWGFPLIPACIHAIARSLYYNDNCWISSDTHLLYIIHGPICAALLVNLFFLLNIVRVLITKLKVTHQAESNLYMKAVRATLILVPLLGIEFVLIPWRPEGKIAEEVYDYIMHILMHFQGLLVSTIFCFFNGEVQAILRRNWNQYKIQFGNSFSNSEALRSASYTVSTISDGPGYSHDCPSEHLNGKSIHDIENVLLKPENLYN
Assay type: functional, cell-based
How it was run: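 Concentration-dependent inhibition of CGRP-stimulated cAMP production measured in SK-N-MC cells expressing the human CGRP receptor. Value reported as EC50.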
With `CC(C)c1cc(CC(NC(=O)N2CCC(N3Cc4ccccc4NC3=O)CC2)C(=O)N2CCC(N3CCCCC3)CC2)cc2cn[nH]c12` (racemic) the inhibition was “Active”.
For `N#Cc1cc(C[C@@H](NC(=O)N2CCC(N3Cc4ccccc4NC3=O)CC2)C(=O)N2CCC(N3CCCCC3)CC2)cc2oc(=O)[nH]c12`, the inhibition was “Active”.
With `Cc1cc(C[C@@H](NC(=O)N2CCC(N3Cc4ccccc4NC3=O)CC2)C(=O)N2CCC(N3CCCCC3)CC2)cc2nn[nH]c12` the inhibition was “Active”.
For `CCc1cc(CC(NC(=O)N2CCC(N3Cc4ccccc4NC3=O)CC2)C(=O)N2CCC(N3CCCCC3)CC2)cc2cn[nH]c12` (racemic), the inhibition was “Active”.
In the case of `O=C(NC(Cc1cc(Cl)c2[nH]ncc2c1)C(=O)N1CCC(N2CCCCC2)CC1)N1CCC(N2Cc3ccccc3NC2=O)CC1` (racemic), the inhibition was “Active”.
With `Cc1cc(C[C@@H](NC(=O)N2CCC(N3Cc4ccccc4NC3=O)CC2)C(=O)N2CCC(N3CCCCC3)CC2)cc2cn[nH]c12` the inhibition was “Active”.
For `O=C(N[C@H](Cc1cc2oc(=O)[nH]c2cc1Br)C(=O)N1CCC(N2CCCCC2)CC1)N1CCC(N2Cc3ccccc3NC2=O)CC1`, the inhibition was “Active”.
For `O=C(N[C@H](Cc1cc(Cl)c2[nH]c(=O)oc2c1)C(=O)N1CCC(N2CCCCC2)CC1)N1CCC(N2Cc3ccccc3NC2=O)CC1`, the inhibition was “Active”.
In the case of `Cc1cc(C[C@H](NC(=O)N2CCC(N3Cc4ccccc4NC3=O)CC2)C(=O)N2CCC(N3CCCCC3)CC2)cc2cn[nH]c12`, the inhibition was “Active”.

These molecules were tested against T1, Cytochrome P450 3A4 (Homo sapiens, UniProt P08684) (assay: Inhibition of CYP3A4 (unknown origin) using 7-benzyloxy-4-trifluoromethylcoumarin as substrate).
T1 sequence (P08684 whole entry): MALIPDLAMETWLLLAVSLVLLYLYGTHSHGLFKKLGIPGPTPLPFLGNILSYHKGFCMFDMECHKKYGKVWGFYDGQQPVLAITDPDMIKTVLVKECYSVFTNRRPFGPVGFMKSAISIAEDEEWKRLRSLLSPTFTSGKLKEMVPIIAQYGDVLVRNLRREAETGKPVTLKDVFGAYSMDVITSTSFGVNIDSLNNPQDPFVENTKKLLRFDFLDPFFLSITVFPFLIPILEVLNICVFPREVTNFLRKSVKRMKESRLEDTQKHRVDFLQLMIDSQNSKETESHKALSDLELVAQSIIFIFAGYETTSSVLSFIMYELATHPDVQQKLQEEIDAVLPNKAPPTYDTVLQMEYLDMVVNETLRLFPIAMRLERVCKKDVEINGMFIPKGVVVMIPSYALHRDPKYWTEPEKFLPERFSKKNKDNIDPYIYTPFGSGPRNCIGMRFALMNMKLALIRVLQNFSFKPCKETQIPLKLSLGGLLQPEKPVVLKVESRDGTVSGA
Assay type: ADME
With `Cc1cc(C[C@@H](NC(=O)N2CCC(N3Cc4ccccc4NC3=O)CC2)C(=O)N2CCC(N3CCCCC3)CC2)cc2[nH]nnc12` the pIC50 was under 4.40.
`CCc1cc(CC(NC(=O)N2CCC(N3Cc4ccccc4NC3=O)CC2)C(=O)N2CCC(N3CCCCC3)CC2)cc2cn[nH]c12` (racemic) showed a pIC50 of 4.60.
Molecule `O=C(NC(Cc1cc(Cl)c2[nH]ncc2c1)C(=O)N1CCC(N2CCCCC2)CC1)N1CCC(N2Cc3ccccc3NC2=O)CC1` (racemic) has a pIC50 of 4.89.
`O=C(N[C@H](Cc1cc(Cl)c2[nH]c(=O)oc2c1)C(=O)N1CCC(N2CCCCC2)CC1)N1CCC(N2Cc3ccccc3NC2=O)CC1` showed a pIC50 of under 4.40.

What follows are molecules tested against T1, Cytochrome P450 3A4 (assay: Inhibition of CYP3A4 (unknown origin) using 7-benzyloxy-resorufin as substrate).
Assay type: ADME
In the case of `Cc1cc(C[C@@H](NC(=O)N2CCC(N3Cc4ccccc4NC3=O)CC2)C(=O)N2CCC(N3CCCCC3)CC2)cc2[nH]nnc12`, the pIC50 was 5.14.
Work on `CC(C)c1cc(CC(NC(=O)N2CCC(N3Cc4ccccc4NC3=O)CC2)C(=O)N2CCC(N3CCCCC3)CC2)cc2cn[nH]c12` (racemic) yielded a pIC50 of 6.43.
For `CCc1cc(CC(NC(=O)N2CCC(N3Cc4ccccc4NC3=O)CC2)C(=O)N2CCC(N3CCCCC3)CC2)cc2cn[nH]c12` (racemic), the pIC50 was 6.35.
`O=C(NC(Cc1cc(Cl)c2[nH]ncc2c1)C(=O)N1CCC(N2CCCCC2)CC1)N1CCC(N2Cc3ccccc3NC2=O)CC1` (racemic) gave a pIC50 of 6.74.
`O=C(N[C@H](Cc1cc(Cl)c2[nH]c(=O)oc2c1)C(=O)N1CCC(N2CCCCC2)CC1)N1CCC(N2Cc3ccccc3NC2=O)CC1` gave a pIC50 of 4.77.

What follows are molecules tested against Calcitonin gene-related peptide type 1 receptor (Homo sapiens, UniProt O60894+Q16602) (assay: Binding affinity to CGRP receptor (unknown origin)).
Calcitonin gene-related peptide type 1 receptor, sequence (Q16602 whole entry, one chain of several): as the sequence (Q16602 whole entry) above
Molecule `Cc1cc(C[C@@H](NC(=O)N2CCC(N3Cc4ccccc4NC3=O)CC2)C(=O)N2CCC(N3CCCCC3)CC2)cc2[nH]nnc12` has a pKi of 10.82.
For `CC(C)c1cc(CC(NC(=O)N2CCC(N3Cc4ccccc4NC3=O)CC2)C(=O)N2CCC(N3CCCCC3)CC2)cc2cn[nH]c12` (racemic), the pKi was 9.66.
With `N#Cc1cc(C[C@@H](NC(=O)N2CCC(N3Cc4ccccc4NC3=O)CC2)C(=O)N2CCC(N3CCCCC3)CC2)cc2oc(=O)[nH]c12` the pKi was 7.96.
Molecule `CCc1cc(CC(NC(=O)N2CCC(N3Cc4ccccc4NC3=O)CC2)C(=O)N2CCC(N3CCCCC3)CC2)cc2cn[nH]c12` (racemic) has a pKi of 11.30.
With `O=C(NC(Cc1cc(Cl)c2[nH]ncc2c1)C(=O)N1CCC(N2CCCCC2)CC1)N1CCC(N2Cc3ccccc3NC2=O)CC1` (racemic) the pKi was 10.96.
Work on `O=C(N[C@H](Cc1cc2oc(=O)[nH]c2cc1Br)C(=O)N1CCC(N2CCCCC2)CC1)N1CCC(N2Cc3ccccc3NC2=O)CC1` yielded a pKi of 9.85.
For `O=C(N[C@H](Cc1cc(Cl)c2[nH]c(=O)oc2c1)C(=O)N1CCC(N2CCCCC2)CC1)N1CCC(N2Cc3ccccc3NC2=O)CC1`, the pKi was 10.41.
With `Cc1cc(C[C@H](NC(=O)N2CCC(N3Cc4ccccc4NC3=O)CC2)C(=O)N2CCC(N3CCCCC3)CC2)cc2cn[nH]c12` the pKi was 7.57.
